Source: PubChem BioAssay
ROMK primary = human ROMK K+ channel modulation, primary screen | B-score at 10 µM | actives 2% (n = 130,000) | P48048 | AID 1918 | Tet-inducible ROMK, thallium flux fluorescence; actives lie on both sides;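 active means signal ratio slope over the read window, or its plate-corrected B-score, at least 3 SD from the plate mean, either direction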;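 further: B-score of the F/F0 ratio slope over 7 to 12 s after thallium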
Target sequence (P48048 whole entry, looked up): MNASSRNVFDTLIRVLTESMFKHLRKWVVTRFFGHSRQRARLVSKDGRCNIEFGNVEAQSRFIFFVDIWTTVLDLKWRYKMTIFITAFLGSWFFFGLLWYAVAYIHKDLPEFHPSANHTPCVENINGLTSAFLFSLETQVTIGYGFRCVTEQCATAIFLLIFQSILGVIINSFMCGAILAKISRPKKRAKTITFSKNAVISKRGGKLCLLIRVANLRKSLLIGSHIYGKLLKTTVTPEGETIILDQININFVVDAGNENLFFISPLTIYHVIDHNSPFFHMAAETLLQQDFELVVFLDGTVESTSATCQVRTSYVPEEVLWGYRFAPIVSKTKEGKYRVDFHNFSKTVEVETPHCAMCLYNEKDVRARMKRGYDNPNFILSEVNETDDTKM
Calb biofilm kill = mixtures killing C. albicans biofilm | actives 0.02% (n = 120,000) | inhibition, % at 7.6 µM | C. albicans biofilm persisters + clotrimazole, fluorescence viability; primary screen in compound mixtures of four per well;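 further: compounds exposed to preformed 24 h biofilms for 48 h; 0% = untreated biofilm control and 100% = clotrimazole plus chlorhexidine kill blank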
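Test system: C. albicans CAF4-2 wild-type biofilms; buffer or medium: RPMI/MOPS medium, pH 7.0; schedule: 24 h biofilm formation, then 48 h compound exposure, 37 °C; detection: Alamar Blue fluorescence; measure: percent inhibition of biofilm viability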
ROMK hit retest = human ROMK channel modulation, retest confirmation; normalized thallium flux (F/F0 slope) at 10 µM; ROMK thallium flux, fluorescence ratio; active compounds read low; actives 54% (n = 3,000); shares compounds with ROMK primary;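 active means Flux at 10 µM at least 3 SD below or above vehicle control mean in one or both replicates; inconclusive means no clear call, values can overlap the other calls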
The depositor's hits bear a star; ? = inconclusive; . = no result given. Many of the other results were omitted from the sample, so hits are more common in it than they were.

SMILES | ROMK primary | Calb biofilm kill | ROMK hit retest
Cc1cc2ccccc2nc1SCC(=O)Nc1nc(-c2ccccc2)cs1 | -1.4 | . | .
CCOC(=O)C1=C(c2ccccc2)NC(N)=NC1c1ccc(OCc2ccc(C(=O)OC)cc2)cc1 (configuration not stated) | . | 9 | 0.053*
CCN1CCN(c2cc(C)nc(-c3ccccc3O)n2)CC1 | 0.78 | 13 | .
CCC1N=C(SC)NC(C)=C1C(=O)c1ccccc1 (configuration not stated) | 0.046 | 25 | .
Nc1[nH]n(-c2ccccc2)c(=O)c1N=Nc1ccc2c(c1)OCCO2 | 0.054 | 4 | .
C=CCN1C(=O)/C(=c2\sc3nc(=O)c(Cc4ccccc4Cl)nn3c2=O)c2ccccc21 | . | 24 | .
O=C1c2cccc3c(N4CCCCC4)ccc(c23)C(=O)N1CCO | -5.3* | . | 0.035*
COc1ccc(-n2c(C)nc3cc(C(=O)NCc4ccc5c(c4)OCO5)ccc32)cc1 | 4.2* | 9 | 0.092
CC(=O)NNc1cc(C)nc(N)n1 | . | 14 | .
N#CC(C#N)=C1C=CC=CN1/C(=C\c1ccco1)C(=O)c1ccc(Br)cc1 | . | 19 | .
CCc1ccc(NC(=O)CC2C(=O)N(c3ccc(C)cc3)C(=O)N2CCc2ccncc2)cc1 (configuration not stated) | -0.52 | 24 | .
CC(=O)c1ccc(NC(=O)C(Cc2ccccc2)n2cccc2)cc1 (configuration not stated) | 0.24 | 8 | .
Cn1c(SCC(=O)N2CCCC2)nc2ccccc21 | 0.54 | 7 | .
COCCNC(=O)/C(C#N)=C/c1ccc(SC)cc1 | -3.9* | 16 | 0.049*
CCCCCNC(=O)c1c[nH]c2ccc(S(=O)(=O)N3CCC4(CC3)OCCO4)cc2c1=O | 0.94 | 14 | .
O=C(NCCCCNC(=O)c1cccs1)c1cccs1 | -0.4 | 20 | .
Brc1ccc(NC2=Nc3ccccc3CC2)cc1 | . | . | 0.08
O=c1[nH]c2ccc(S(=O)(=O)NCCO)cc2[nH]1 | 1.5* | 28 | 0.075
COc1ccc(C2CC(C(F)(F)F)n3ncc(C(=O)Nc4c(C)n(C)n(-c5ccccc5)c4=O)c3N2)cc1 (configuration not stated) | -6.1* | 18 | 0.076
CCOC(=O)c1c(NC(=O)CSc2nc3ccccc3o2)sc(C(C)=O)c1C | -3.3* | 5 | 0.059*
Cc1cc2c(cc1S(=O)(=O)Nc1cccc(F)c1C)NC(=O)CO2 | -2 | 16 | .
Cc1noc(C)c1CS(=O)(=O)c1ccc(Br)cc1 | . | . | 0.082
N#Cc1nc(-c2ccc(OCc3ccccc3)cc2)oc1NCc1cccnc1 | -0.82 | . | .
Cc1ccc(S(=O)(=O)NCC2CCC(C(=O)NCc3ccc4c(c3)OCO4)CC2)cc1 (configuration not stated) | -0.29 | . | .
C=CCNC(=O)/C(C#N)=C\c1cc(Cl)c(OCC)c(OC)c1 | -2.9* | 19 | 0.044*
SMILES | ROMK primary | Calb biofilm kill | ROMK hit retest
CCOC(=O)N1CCN(C(=O)COc2cccc3c2CCN(Cc2cccc(C)c2)C3=O)CC1 | . | 11 | 0.064*
COc1ccccc1/C=C/C=N/NC(=O)CC1C(=O)NN=C1C (configuration not stated) | -11* | 7 | 0.077
O=C1C(Br)=Cc2cccc3cccc1c23 | . | 19 | 0.049*
CN(C(=O)COC(=O)CNC(=O)c1sc2ccccc2c1Cl)c1ccccc1 | 0.14 | 10 | .
CCOc1ccc(NC(=O)CCN2CCN(S(=O)(=O)c3ccc(OC)cc3)CC2)cc1 | -0.49 | . | .
COc1cccc(-c2c(C#N)c(SC)nc3cc(C)nn23)c1 | . | 17 | .
CCCOc1ccc(/C=N\NC(=O)CCc2n[nH]c(=O)[nH]c2=O)cc1OC | 3.4* | 35 | 0.089
CC(=O)N1CCN(c2ccccc2NC(=O)COc2cc(C)ccc2C(C)C)CC1 | . | . | 0.078
Cn1nc(C(=O)N2CCN(S(=O)(=O)/C=C/c3ccccc3)CC2)c2ccccc2c1=O | . | 1 | .
Cc1ccc(C2CC2c2n[nH]c(=S)n2-c2cccc(Cl)c2)cc1 (configuration not stated) | . | 9 | .
Cc1ccc(S(=O)(=O)N2CCOCC2)cc1C(=O)Nc1nc2ccccc2[nH]1 | . | 16 | .
COc1cccc(N2CCN(c3c(C#N)c(C(F)(F)F)nn3C)CC2)c1 | -4.1* | . | 0.06*
Cn1nc(C(F)(F)F)cc1C(=O)Nc1ccc(Cl)cc1 | . | 8 | 0.082
CC(Oc1cc(F)ccc1[N+](=O)[O-])C(=O)N(C)CC(=O)Nc1ccccc1C(F)(F)F (configuration not stated) | 0.97 | 12 | .
O=c1[nH]c(CSc2nc3ccccc3[nH]2)nc2c1cnn2-c1ccccc1 | -3.4* | 12 | 0.053*
O=C(/C=C/c1ccco1)Nc1cccnc1 | 0.14 | 10 | .
Cc1ccc(S(=O)(=O)NC(=O)NCc2ccc3c(c2)OCO3)cc1 | 1.5 | . | 0.074
COC(=O)CSC1=C(C#N)C(c2sccc2C)CC(=O)N1 (configuration not stated) | 1.7 | 9 | .
O=C(N/N=C/c1ccco1)c1cc(-c2cccc(Br)c2)nc2ccccc12 | -0.49 | 10 | .
O=C(NC(=S)N1CCCCCC1)c1ccccc1Cl | 0.31 | 5 | .
CC(C)C(=O)NC(c1cccs1)c1cc([N+](=O)[O-])c2cccnc2c1O (configuration not stated) | . | 19 | .
COc1ccc(NC(=O)C(CC(C)C)NC(=O)C2CCCCC2)c(OC)c1 (configuration not stated) | -0.17 | 15 | .
COC(=O)c1ccc(COc2ccccc2/C=C(\C#N)C(=O)Nc2c(C)cccc2C)cc1 | 0.099 | 15 | .
Cc1oc(-c2cccc3ccccc23)nc1CN1CCN(c2ncnc3ccccc23)CC1 | . | 1 | .
Cn1c(CSCc2ccc(Cl)c(Cl)c2)n[nH]c1=S | . | 0 | .
SMILES | ROMK primary | Calb biofilm kill | ROMK hit retest
c1csc(CNc2ncnc3sccc23)c1 | -2.9* | . | 0.066*
CN(Cc1ccccc1)c1nc2nonc2nc1N1CCCC(CN2CCCC2=O)C1 (configuration not stated) | . | 18 | .
Cc1cc(C(=O)CSc2nn3c(=O)c(C(C)(C)C)nnc3s2)c(C)n1C | 0.54 | 13 | .
O=C(c1cccc(C(F)(F)F)c1)N1CCC(O)(CS(=O)(=O)Cc2ccc(Cl)cc2)CC1 | . | . | 0.075
NC1=NC(=Nc2cccc(S(=O)(=O)N3CCOCC3)c2)c2ccccc21 | . | 7 | .
C/C(=N\Nc1nc(-c2ccccn2)nc2ccccc12)c1ccc(F)cc1 | . | 16 | .
CCn1c(C(=O)N2CCC(C(=O)N3CCN(c4ccccn4)CC3)CC2)cc2sccc21 | . | . | 0.075
O=C(O)CN(c1ccccc1)S(=O)(=O)c1cc(C(F)(F)F)cc(C(F)(F)F)c1 | . | 14 | .
COc1cc(/C=C(\C#N)C(=O)NCc2ccccc2)ccc1OCc1ccc(C(=O)O)cc1 | . | 32 | .
CCn1c(=O)c(=O)[nH]c2cc(C(=O)NC3CC3)ccc21 | 0.78 | 24 | .
Cc1cc(SCC(=O)c2cccs2)nc2ccccc12 | . | 9 | .
COc1ccc(N/N=C(/C#N)S(=O)(=O)C(C)(C)C)cc1 | -1.9 | 20 | .
CCOc1cc(-c2cc(-c3ccc(N)cc3)nc(N)c2C#N)ccc1O | 5* | . | 0.09
O=P(c1ccccc1)(c1ccccc1)c1nc(-c2ccc(Cl)cc2)oc1N1CCOCC1 | -2 | 12 | .
Cc1cc(/C=N/n2cnnc2)c(C)n1-c1ccc(Cl)cc1Cl | 3.2* | . | ?
CO/N=C\Cc1oc(=O)c(NC(=O)c2ccccc2)cc1C(=O)OC | 0.84 | . | .
CCN(CC)Cc1c(O)ccc2c([N+](=O)[O-])c(C)n(-c3ccc(OC)cc3)c12 | -4.8* | 10 | ?
CCC(C)(C)C1CCc2nc3ccccc3c(C(=O)OC(C)C(=O)Nc3c(C)n(C)n(-c4ccccc4)c3=O)c2C1 (configuration not stated) | . | 19 | .
